V1aR counter: agonists of human V1a receptor, primary screen, counter-screen for OXTR agonist project, fluorescence, CHO-V1R cells | activation, % at 3 µM | 320,000 compounds, 0.25% hits | Fluo-8 calcium fluorescence, agonist mode; 0% DMSO, 100% 3 nM vasopressin | Vasopressin V1a receptor (Homo sapiens), P37288;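 active = activation above the mean activation of all tested compounds plus 3 SD, per screening run, cut at about 20% in these data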;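 also: signal is peak over basal fluorescence ratio across a 100 second FLIPR read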
OXTR potentiate: human OXTR potentiators, primary screen, fluorescence, CHO-OTR cells, Fluo-8 calcium. activation, % at 3 µM. AID 2445, 2010. Fluo-8 calcium fluorescence, potentiator mode; 0% = oxytocin EC15, 100% = EC100. 320,000 compounds, 0.061% hits;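 active = activation above that plate's cutoff, the mean activation of tested compounds plus 3 SD, cut at about 6.6% in these data, passing the limit was not always enough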
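Assay system: CHO-OTR cells, human receptor / Also added: oxytocin at about EC15, sub-maximal agonist stimulus / Dosing: single dose, 3.0 µM nominal final compound concentration / Incubation: 6 min pre-incubation, 100 s read / Technique: Fluo-8 calcium dye fluorescence / Read-out: % activation vs EC15 and EC100 oxytocin / Benchmarks: EC15 oxytocin low, 75 nM oxytocin high / Replicates: singlicate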
CRFBP-R2 agonist: agonists of CRF-BP/CRF-R2 complex, primary screen, cell-based, HEK293, calcium dye fluorescence, uHTS. CRF-binding protein / CRF receptor 2 complex (human). calcium dye fluorescence (FLIPR); percent of saturating CRF peptide response. activation, % at 13.2 µM. 350,000 compounds, 0.46% hits;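 active = activation of at least 50%, plus an integration ratio under a set limit after plate pattern correction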
OXTR ag: human OXTR agonists, primary screen, fluorescence, CHO-OTR cells, Fluo-8 calcium; activation, % at 3 µM; Fluo-8 calcium fluorescence; normalized: DMSO 0%, oxytocin 100%; 320,000 compounds, 0.32% hits; Oxytocin receptor (Homo sapiens), P30559;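 active = activation above the mean of all tested compounds plus 3 SD, cutoff set per screening run, cut at about 20% in these data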;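 also: peak over basal fluorescence ratio from a 100 s FLIPR kinetic read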
TRPN1 ag: zebrafish TRPN1 channel agonists, primary screen, cell-based, HEK293, calcium fluorescence; activation, % at 3 µM; 220,000 compounds, 0.18% hits; transient receptor potential cation channel N1 (TRPN1/NompC), Danio rerio; HEK293 zebrafish TRPN1-YFP, Fluo-8 calcium fluorescence; 100% = response to 87 µM carbachol;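 active = activation above its plate's cutoff, the mean activation of test wells on that plate plus 3 SD, cut at about 19% in these data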
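Material – zebrafish TRPN1-YFP in HEK293 cells · Doses – 3 µM single point · Schedule – dye 1 h 37 °C plus 30 min RT · Signal – Fluo-8 calcium fluorescence, excitation 470-495 nm, emission 515-575 nm · Read-out – % activation versus carbachol response · Control set – carbachol high, DMSO low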
TRPML3 ag: human TRPML3 channel agonists, primary screen, cell-based, HEK293 TRPML3-YFP, Fluo-8 calcium fluorescence, 3 µM | Mucolipin-3 (Homo sapiens), Q8TDD5 | 100% = the carbachol control signal | activation, % at 3 µM | 220,000 compounds, 0.29% hits | AID 1448, 2008;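 active = activation above its plate's cutoff, the mean activation of the plate's test wells plus 3 SD, cut at about 12% in these data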
Target sequence (Q8TDD5 whole entry, looked up): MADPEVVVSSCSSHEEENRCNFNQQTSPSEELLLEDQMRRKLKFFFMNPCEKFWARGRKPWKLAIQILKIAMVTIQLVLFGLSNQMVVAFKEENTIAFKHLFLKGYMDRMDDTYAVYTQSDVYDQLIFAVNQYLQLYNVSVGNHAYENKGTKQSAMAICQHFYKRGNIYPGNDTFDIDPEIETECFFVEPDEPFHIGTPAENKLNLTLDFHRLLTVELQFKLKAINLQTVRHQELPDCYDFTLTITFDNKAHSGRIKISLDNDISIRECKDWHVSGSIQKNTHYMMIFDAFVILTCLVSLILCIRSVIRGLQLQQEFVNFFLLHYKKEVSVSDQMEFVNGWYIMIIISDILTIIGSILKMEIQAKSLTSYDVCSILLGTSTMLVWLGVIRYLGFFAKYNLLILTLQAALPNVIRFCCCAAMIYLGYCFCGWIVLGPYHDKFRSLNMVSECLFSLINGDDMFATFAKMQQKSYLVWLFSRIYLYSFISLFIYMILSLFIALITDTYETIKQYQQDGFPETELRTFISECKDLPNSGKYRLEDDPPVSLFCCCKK
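Test system – HEK293 line with stable expression of human TRPML3-YFP channel · Control set – carbachol 87 µM final as high control (100%), DMSO as low control (0%) · Signal – Fluo-8 calcium dye fluorescence, ex 470-495, em 515-575 nm · Incubation – 1-h 37 °C dye load, 5-s basal, 120-s post-compound reads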
A number is an active result; n = inactive; x = no result given. Most compounds without a hit are left out; they make up all but 0.85% or so of the library.

SMILES	V1aR counter	OXTR potentiate	CRFBP-R2 agonist	OXTR ag	TRPN1 ag	TRPML3 ag
CC(C)=C1C2CCC1C(C(=O)Nc1sc(C)c(-c3ccc(C(C)C)cc3)c1C(N)=O)C2C(=O)O (configuration not stated)	n	n	78	n	n	n
CCCc1ccc2oc(C(=O)N(Cc3nccn3C)C(C)C)c(C)c2c1	n	n	n	n	x	x
O=c1c2[nH]c3ccccc3c2ncn1CCC1=CCCCC1	n	n	n	n	n	n
COc1ccc(C2CC(c3cccs3)=NN2c2ccc(C=O)cc2)cc1 (configuration not stated)	27.6	n	108.9	24.5	29.3	17.4
CC(N)=Nc1ccc([N+](=O)[O-])cc1	n	n	n	n	n	n
Cc1ccc(/C=C(\C#N)C(=O)Nc2cccc(C)n2)cc1	n	n	n	n	x	x
CC(NC(=O)Nc1ccc([N+](=O)[O-])cc1)C(c1cccs1)N1CCCC1 (configuration not stated)	55.5	n	n	32.7	n	n
C[C@@H]1CN([C@H](C)CO)C(=O)CCCn2nncc2CO[C@H]1CN(C)Cc1ccc2cccnc2c1	x	x	n	x	x	x
COCCN1C(=O)/C(=C/c2ccc(N3CCCC3)cc2C)SC1=S	n	n	181.6	n	n	n
Cc1ccc(C(=O)Cn2c(C(=O)OCCO)cc3ccccc32)cc1	x	x	n	x	x	x
CC(=O)C(C(C)=O)c1cc(NS(=O)(=O)c2ccccc2)ccc1NS(=O)(=O)c1ccccc1	n	n	159.6	n	x	x
Cc1ccccc1C(N)c1ccncc1 (configuration not stated)	n	n	n	n	x	x
C#CC[N+](C)(C)CCCCCCCC	n	n	275.2	n	n	n
COc1cc([N+](=O)[O-])ccc1N/C=C/C(=O)c1cccs1	n	n	83.9	n	n	n
O=C(Nc1ncc([N+](=O)[O-])s1)c1cccc([N+](=O)[O-])c1	n	n	66	n	n	n
Cc1ccc(C(=O)NC(=S)NNC(=O)c2ccc([N+](=O)[O-])cc2)cc1	n	n	94	n	x	x
CCOC(=O)C1(CC2CCCCO2)CCN(Cc2cc3ccccc3[nH]2)CC1 (configuration not stated)	27.7	n	126.2	31.3	30.0	23.9
N#C/C(=C\c1ccc(-c2ccccc2C(=O)O)o1)c1nc2ccccc2[nH]1	n	n	n	n	x	x
CCN(CC)c1ccc(/C=C(\C#N)c2nc(-c3cccs3)c(NC(C)=O)s2)cc1	x	x	x	x	21.6	29.4
O=C(Cc1ccccc1)Nn1c(O)c(/C=C2\C=Nc3ccccc32)sc1=S	n	n	67.2	n	n	n
Fc1cccc(Cl)c1-c1nnc2ccc(C(F)(F)F)cn12	n	n	50	n	n	n
CC(C)CCN1C(Nc2ccccc2)=NC[C@@H]1CC(C)C	n	n	n	n	x	x
CCCCCCCCCCOC(=O)Cn1c(COc2ccc(Cl)cc2)[n+](C)c2ccccc21	n	n	n	n	x	x
N#C/C(=N\Nc1cccc(C(F)(F)F)c1)C(=O)c1ccsc1	n	n	n	n	24	14
CCNC(=S)N(Cc1ccco1)Cc1cc2cc(OCC)ccc2[nH]c1=O	n	n	n	n	n	n
SMILES	V1aR counter	OXTR potentiate	CRFBP-R2 agonist	OXTR ag	TRPN1 ag	TRPML3 ag
CC1CCN(C(=O)COC(=O)/C=C/c2ccco2)CC1	n	n	n	n	x	x
CN(C)S(=O)(=O)c1ccc(N2CCCC2)c(C(=O)Nc2ccc(F)cc2F)c1	n	n	n	n	x	x
CCCCCC(=O)NNC(=S)NC(=O)c1ccc([N+](=O)[O-])cc1	n	n	n	n	n	n
O=C(NNC(=S)NC(=O)c1ccccc1)c1ccc([N+](=O)[O-])cc1	33	n	n	34	x	x
CC(=O)Nc1ccc(S(=O)(=O)Oc2ccccc2N2C(=O)C3C4CCC(C4)C3C2=O)cc1 (configuration not stated)	n	n	n	n	x	x
N#Cc1ccc(OCC(O)CN2CCC(C(O)(c3ccccc3)c3ccccc3)CC2)cc1 (configuration not stated)	n	n	n	n	x	x
COc1ccc(Cl)cc1-c1nc(SCC(=O)NC(C)C(C)C)n[nH]1 (configuration not stated)	n	n	n	n	n	n
COc1ccc(NC(=O)/C(Cl)=C(/Cl)S(=O)Cc2ccc(Cl)cc2)cn1 (configuration not stated)	x	x	88	x	n	n
CC(C)N1CC=C2C(C#N)=C(N)C(C#N)(C#N)C(c3ccccc3)C2C1 (configuration not stated)	n	n	89.5	n	n	n
N#C/C(=C(/O)COc1ccc(Cl)cc1)c1nc2ccccc2s1	n	n	70	n	n	n
C[C@H](CO)N1C[C@H](C)[C@H](CN(C)S(C)(=O)=O)Oc2c(cccc2N(C)C)C1=O	n	n	n	n	x	x
O=C1C=C(O)CC(c2ccc(Cl)c(Cl)c2)C1 (configuration not stated)	n	n	n	n	n	n
CCCOc1ccccc1C(=O)N1CCNC(=O)C1CC(=O)OC(C)C (configuration not stated)	n	n	n	n	x	x
C=CCn1c(Oc2ccccc2)nc2c1c(=O)n(C)c(=O)n2C	n	n	106	n	n	n
COCCN1CCC(CNCc2c(C(=O)N3CCCCC3)nc3c(C)cccn23)C1 (configuration not stated)	n	n	n	n	n	n
Cc1ccc(C)c(OCCn2cc(/C=C(/C#N)C(=O)NCC3CCCO3)c3ccccc32)c1 (configuration not stated)	n	n	n	n	n	n
Oc1[nH]c2ccccc2c1N=Nc1ccccc1Cl	x	x	124	x	x	x
O=C(NNC(=S)NC(=O)c1ccc(Br)cc1)c1ccc([N+](=O)[O-])cc1	63	n	95	64	x	x
Cc1cc(=O)n2[nH]c(Nc3cccc(Cl)c3)nc2n1	n	n	116	n	x	x
COC(=O)c1c(C)[nH]c(O)c1C=Nc1ccc(C(C)C)cc1	n	n	126.3	n	n	n
COc1ccccc1-c1ccc(/C=C2/C=C(C)OC2=O)o1	n	n	n	n	n	n
C=CCC[C@H](Cc1ccc(F)cc1)C(=O)OC[C@H](Cc1c[nH]c2ccccc12)NC(=O)[C@@H](CC=C)CC(=O)NCCO	n	n	60.0	n	x	x
CCN=C1S/C(=C\c2ccc(N3CCOCC3)cc2C)C(=O)N1CC	n	n	n	n	n	n
O=C(N1CCCCCC1)N1CCN(S(=O)(=O)c2ccccc2)CC1	n	n	n	n	n	n
COc1ccc2c(ccc[n+]2[O-])c1	x	x	n	x	x	x
Cn1cccc1Cc1nnc(SCC(=O)NCC2CCCO2)n1C (configuration not stated)	n	n	n	n	n	n
CC(C)C[C@H]1CN=C(Nc2ccccc2)N1CCc1ccc(F)cc1	59	n	110	44	x	x

Screens from PubChem BioAssay.
